These results are taken from ChEMBL document CHEMBL2375271, “Antiproliferative Homoisoflavonoids and Bufatrienolides from Urginea depressa” (J Nat Prod, 2013).

Some results are limits rather than exact numbers.

Test [1] in a line: Cytotoxicity against human H522-T1 cells assessed as growth inhibition after 96 hrs by CellTiter-Glo luminescence assay. Format: functional, cell-based. To be noted: H522-T1, 96 h. Summed up: (§1)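 Antiproliferative activity was determined against the A2058 melanoma and H522-T1 lung cancer cell lines.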
Background: Cellular ATP, detected with luciferase, serves as a proxy for viable cell number.

The subject of test [2] is A2058. In words: Cytotoxicity against human A2058 cells assessed as growth inhibition after 96 hrs by CellTiter-Glo luminescence assay. Format: functional, cell-based. Particulars: A2058, 96 h. Summed up:
as §1

Test [3] concerns A2780. In words: Cytotoxicity against human A2780 cells assessed as growth inhibition. Format: functional, cell-based. Summed up:
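Drug-sensitive A2780 human ovarian cancer cell line; antiproliferative activity determined per a previously described protocol.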

The test system of test [4] is A2780. In words: Selectivity ratio of IC50 for human A2780 cells to IC50 for human H522-T1 cells. Format: functional.
Test [5] relates to A2058. Kind of test: Selectivity ratio of IC50 for human A2780 cells to IC50 for human A2058 cells. Format: functional.

Usually IC50 stands for the concentration at which inhibition is half-maximal. `CC[C@]1(O)C[C@@H]2CN(CCc3c([nH]c4ccccc34)[C@@](C(=O)OC)(c3cc4c(cc3OC)N(C)[C@H]3[C@@](O)(C(=O)OC)[C@H](OC(C)=O)[C@]5(CC)C=CCN6CC[C@]43[C@@H]65)C2)C1` [VINBLASTINE]: the figures for the 50% inhibitory concentration (IC50) (in test [1]; in the test with A2058 [2]) were 5.2 nM and 3.7 nM, respectively.

Turning to `COc1cc2c(c(OC)c1OC)C(=O)[C@@H](Cc1ccc3c(c1)OCO3)CO2` [URGINEANIN E], the 50% inhibitory concentration (IC50) in test [1] was above 10000 nM; with A2058 [2], above 10000 nM; in the test with A2780 [3], 1440 nM.

On to `COc1cc2c(c(OC)c1OC)C(=O)[C@@](O)(Cc1ccc(O)cc1)CO2`, for which the 50% inhibitory concentration (IC50) in test [1] was 6780 nM; in the test with A2058 [2], above 10000 nM; in the test with A2780 [3] it was 3400 nM.

Regarding `COc1ccc(C[C@@]2(O)COc3cc(OC)c(OC)c(OC)c3C2=O)cc1`, the “Ratio IC50” value with A2780 [4] and in the test on A2058 [5] was 5 each time. Besides, the concentration for half-maximal inhibition (IC50) in test [1] worked out at 71 nM; with A2058 [2], 68 nM; in the test with A2780 [3], 320 nM.

For the compound `CC(=O)O[C@@H]1C[C@]2(O)[C@@H]3CCC4=C[C@@H](O[C@@H]5O[C@H](CO)[C@@H](O)[C@H](O)[C@H]5O)CC[C@]4(C=O)[C@H]3CC[C@]2(C)[C@H]1c1ccc(=O)oc1`, the values for the IC50 (in test [1]; in the test with A2058 [2]; in the test with A2780 [3]) were 44 nM, 60 nM and 11 nM, respectively.

Take `COc1cc2c(c(OC)c1OC)C(=O)[C@@](O)(Cc1ccc3c(c1)OCO3)CO2` [URGINEANIN D]: the IC50 in test [1] amounted to 430 nM; in the test on A2058 [2], 380 nM; with A2780 [3] it was 350 nM.

`C[C@]12CC[C@H]3[C@@H](CCC4=C[C@@H](O[C@@H]5O[C@H](CO)[C@@H](O)[C@H](O)[C@H]5O)CC[C@@]43C=O)[C@@]1(O)CC[C@@H]2c1ccc(=O)oc1`: the IC50 in test [1] stood at 34 nM; in the test on A2058 [2] it was 48 nM; with A2780 [3] it was 24 nM.

As to `COc1ccc(C[C@H]2COc3cc(OC)c(OC)c(OC)c3C2=O)cc1`, the half-maximal inhibitory concentration (IC50) in test [1] worked out at 740 nM; with A2058 [2], 690 nM; in the test on A2780 [3], 1350 nM.

For `C[C@@H]1O[C@@H](O[C@H]2[C@@H](O)[C@H](O[C@@H]3C=C4CC[C@@H]5[C@H](CC[C@]6(C)[C@@H](c7ccc(=O)oc7)CC[C@]56O)[C@@]4(C=O)CC3)O[C@@H](C)[C@@H]2O[C@@H]2O[C@H](CO)[C@@H](O)[C@H](O)[C@H]2O)[C@H](O)[C@H](O)[C@H]1O`, the concentration for half-maximal inhibition (IC50) in test [1] was found to be 51 nM; in the test on A2058 [2], 76 nM; with A2780 [3] it was 41 nM.

Regarding `C[C@@H]1O[C@@H](O[C@H]2[C@@H](O)[C@H](O[C@@H]3C=C4CC[C@@H]5[C@H](CC[C@]6(C)[C@@H](c7ccc(=O)oc7)CC[C@]56O)[C@@]4(C)CC3)O[C@@H](C)[C@@H]2O[C@@H]2O[C@H](CO)[C@@H](O)[C@H](O)[C@H]2O)[C@H](O)[C@H](O)[C@H]1O`, the half-inhibitory concentration (IC50) in test [1] was found to be 110 nM; with A2058 [2] it was 180 nM; in the test on A2780 [3] it was 111 nM.

In the case of `COc1ccc(C[C@H]2COc3cc(O)cc(O)c3C2=O)cc1`, the values for the IC50 (in test [1]; in the test with A2058 [2]; in the test with A2780 [3]) were above 10000 nM, above 10000 nM and 23000 nM, respectively.
